The results in this text go back to ChEMBL document CHEMBL1137698, “Synthesis, spectral studies and in vitro antibacterial activity of steroidal thiosemicarbazone and their palladium (Pd (II)) complexes” (2009).

SMILES strings stand for the structures. ≈ marks a conversion by molar mass, not a printed value.

A word on the MIC: it is the lowest concentration found to suppress growth. A lower MIC goes with inhibition by little substance.

For test [1], the system named is Staphylococcus aureus. Nature of the test: Antibacterial activity against Staphylococcus aureus at 10 to 100 ug/mL after 18 hrs by disk diffusion method. Type of test: functional. The essentials: (§1)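 Disk diffusion. Bacteria were subcultured in BHI for 18 h at 37 °C, then suspended in saline to McFarland standard. The suspension was mixed with sterile antibiotic agar at 40 °C and poured into plates. Paper disks of 6.0 mm were placed on nutrient agar. DMSO stock was diluted to 10, 20, 25, 50 and 100 per mL and applied to the disks. A DMSO disk served as negative control. Inhibition zones in mm were read after 18 h at 36 °C.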
On the technique in general: In agar diffusion tests the substance spreads into inoculated agar from a disc or well.

Test [2] has as its system Streptococcus pyogenes. Kind of test: Antibacterial activity against Streptococcus pyogenes at 10 to 100 ug/mL after 18 hrs by disk diffusion method. Format: functional. The essentials:
as §1

The test system of test [3] is Salmonella typhimurium. Kind of test: Antibacterial activity against Salmonella Typhimurium at 10 to 100 ug/mL after 18 hrs by disk diffusion method. Type of test: functional, Salmonella enterica subsp. enterica serovar Typhimurium. The essentials: as §1
For test [4], the system named is Escherichia coli. Kind of test: Antibacterial activity against Escherichia coli at 10 to 100 ug/mL after 18 hrs by disk diffusion method. Format: functional. The gist of the method:
as §1

Test [5] concerns Staphylococcus aureus. Kind of test: Antibacterial activity against Staphylococcus aureus after 18 hrs by […]. Type of test: functional. The essentials: (§2)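 MIC by tube macrodilution. Test compounds dissolved in DMSO, serially diluted to final […]. Each tube received 24 h old inoculum, standard inoculum […]. Incubated 18 h at 37 °C. MIC read visually as the lowest concentration preventing visible growth.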

The test system of test [6] is Streptococcus pyogenes. Kind of test: Antibacterial activity against Streptococcus pyogenes after 18 hrs by […]. Format: functional. The essentials: as §2
Test [7] has as its system Salmonella typhimurium. Nature of the test: Antibacterial activity against Salmonella Typhimurium after 18 hrs by […]. Type of test: functional, Salmonella enterica subsp. enterica serovar Typhimurium. The settings on record: Salmonella enterica. The gist of the method: as §2
Test [8] deals with Escherichia coli. Kind of test: Antibacterial activity against Escherichia coli after 18 hrs by […]. Format: functional. The gist of the method: as §2
Test [9] concerns Staphylococcus aureus. Kind of test: Antibacterial activity against Staphylococcus aureus at 30 ug after 18 hrs by disk diffusion method. The settings on record: read-out: IZ. Type of test: functional. The gist of the method:
(§3)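 Amoxicillin […] disk, positive control in disk diffusion. Bacteria were subcultured in BHI for 18 h at 37 °C and suspended in saline to McFarland standard. Seeded antibiotic agar was poured into plates and 6.0 mm paper disks placed. Inhibition zone in mm was read after 18 h at 36 °C.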

In test [10] the test system is Streptococcus pyogenes. Nature of the test: Antibacterial activity against Streptococcus pyogenes at 30 ug after 18 hrs by disk diffusion method. Format: functional. Conditions: read-out: IZ. The essentials: as §3
Test [11] deals with Salmonella typhimurium. Kind of test: Antibacterial activity against Salmonella Typhimurium at 30 ug after 18 hrs by disk diffusion method. Type of test: functional, Salmonella enterica subsp. enterica serovar Typhimurium. Conditions: Salmonella enterica, read-out: IZ. The essentials:
as §3

Test [12] deals with Escherichia coli. Nature of the test: Antibacterial activity against Escherichia coli at 30 ug after 18 hrs by disk diffusion method. Type of test: functional. Conditions: read-out: IZ. The essentials: as §3

As for `Cc1ccc(NC(=S)N/N=C2\CC[C@@]3(C)C(=CC[C@H]4[C@@H]5CC[C@H]([C@H](C)CCCC(C)C)[C@@]5(C)CC[C@@H]43)C2)cc1`, the “inhibition zone (IZ)” value was determined as 12.6 mm in the test with Staphylococcus aureus [1], 11.5 mm in the test on Streptococcus pyogenes [2], 10.2 mm in the test with Salmonella typhimurium [3] and 10.2 mm with Escherichia coli [4]. Further, the minimal inhibitory concentration (MIC) is 256 µg/mL (≈ 467 µM) against Staphylococcus aureus [5], 256 µg/mL (≈ 467 µM) in the test on Streptococcus pyogenes [6], 128 µg/mL (≈ 234 µM) in the test on Salmonella typhimurium [7] and 128 µg/mL (≈ 234 µM) with Escherichia coli [8].

In the case of `Cc1ccccc1NC(=S)N/N=C1\CC[C@@]2(C)C(=CC[C@H]3[C@@H]4CC[C@H]([C@H](C)CCCC(C)C)[C@@]4(C)CC[C@@H]32)C1`, the “inhibition zone (IZ)” value is given as 14.2 mm with Staphylococcus aureus [1], 12.8 mm in the test on Streptococcus pyogenes [2], 12.4 mm in the test with Salmonella typhimurium [3] and 14.2 mm in the test on Escherichia coli [4]. Besides, the minimal inhibitory concentration (MIC) was found to be 64 µg/mL (≈ 117 µM) in the test on Staphylococcus aureus [5], 64 µg/mL (≈ 117 µM) against Streptococcus pyogenes [6], 128 µg/mL (≈ 234 µM) in the test on Salmonella typhimurium [7] and 128 µg/mL (≈ 234 µM) in the test on Escherichia coli [8].

Take `Cc1cccc(NC(=S)N/N=C2\CC[C@@]3(C)C(=CC[C@H]4[C@@H]5CC[C@H]([C@H](C)CCCC(C)C)[C@@]5(C)CC[C@@H]43)C2)c1`: the “inhibition zone (IZ)” value is reported as 12.4 mm in the test with Staphylococcus aureus [1], 10.6 mm in the test on Streptococcus pyogenes [2], 10.6 mm with Salmonella typhimurium [3] and 11.2 mm in the test with Escherichia coli [4]. Besides, the MIC with Staphylococcus aureus [5] came to 128 µg/mL (≈ 234 µM); with Streptococcus pyogenes [6], 128 µg/mL (≈ 234 µM); against Salmonella typhimurium [7], 128 µg/mL (≈ 234 µM); against Escherichia coli [8] it was 256 µg/mL (≈ 467 µM).

Take `CC1(C)S[C@@H]2[C@H](NC(=O)[C@H](N)c3ccc(O)cc3)C(=O)N2[C@H]1C(=O)O` [AMOXICILLIN]: the zone of inhibition at 30 µg/disc in the test with Staphylococcus aureus [9] turned out to be 21 mm; in the test on Streptococcus pyogenes [10], 22.2 mm; with Salmonella typhimurium [11], 25.2 mm; with Escherichia coli [12], 20 mm. Also, the minimal inhibitory concentration (MIC) against Staphylococcus aureus [5], against Streptococcus pyogenes [6], in the test with Salmonella typhimurium [7] and in the test with Escherichia coli [8] was 32 µg/mL (≈ 87.6 µM) throughout.
